Values after ≈ are worked out from the molar mass of the structure shown.
tested on: Plasmodium falciparum; experiment: In vitro minimum inhibitory concentration against Plasmodium falciparum NF54 over 40 hours; type: functional
Outline: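 Micro assay in 96-well format: compounds at 0.25–50 µg/mL, duplicate wells, incubated with parasitized cells at 37 °C in candle jar, 36–40 h. Giemsa-stained smears scored microscopically for ring-to-schizont maturation. MIC is the concentration fully blocking schizont maturation. Pyrimethamine reference.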

Structure (SMILES) | MIC
COc1ccc(-c2cc(-c3c[nH]c4ccccc34)nc(N3CCN(C)CC3)n2)cc1OC | 1 µg/mL (≈ 2.33 µM)
CN1CCN(c2nc(-c3ccccc3)cc(-c3c[nH]c4ccccc34)n2)CC1 | 1 µg/mL (≈ 2.71 µM)
COc1ccc(OC)c(-c2cc(-c3c[nH]c4ccccc34)nc(N3CCOCC3)n2)c1 | 50 µg/mL (≈ 120 µM)
c1ccc(-c2cc(-c3c[nH]c4ccccc34)nc(N3CCOCC3)n2)cc1 | 50 µg/mL (≈ 140 µM)
c1ccc(-c2cc(-c3c[nH]c4ccccc34)nc(N3CCCCC3)n2)cc1 | 10 µg/mL (≈ 28.2 µM)
COc1ccc(OC)c(-c2cc(-c3c[nH]c4ccccc34)nc(N3CCCCC3)n2)c1 | 10 µg/mL (≈ 24.1 µM)
COc1ccc(-c2cc(-c3c[nH]c4ccccc34)nc(N3CCOCC3)n2)cc1OC | 50 µg/mL (≈ 120 µM)
COc1ccc(OC)c(-c2cc(-c3c[nH]c4ccccc34)nc(N3CCCC3)n2)c1 | 10 µg/mL (≈ 25 µM)
c1ccc(-c2cc(-c3c[nH]c4ccccc34)nc(N3CCCC3)n2)cc1 | 10 µg/mL (≈ 29.4 µM)
COc1ccc(-c2cc(-c3c[nH]c4ccccc34)nc(N3CCCCC3)n2)cc1OC | 10 µg/mL (≈ 24.1 µM)
COc1ccc(OC)c(-c2cc(-c3c[nH]c4ccccc34)nc(N3CCN(C)CC3)n2)c1 | 1 µg/mL (≈ 2.33 µM)

Other lines, results leading:

MIC | Structure (SMILES)
10 µg/mL (≈ 26.7 µM) | Clc1ccc(-c2cc(-c3c[nH]c4ccccc34)nc(N3CCCC3)n2)cc1
1 µg/mL (≈ 2.48 µM) | CN1CCN(c2nc(-c3ccc(Cl)cc3)cc(-c3c[nH]c4ccccc34)n2)CC1
10 µg/mL (≈ 25.7 µM) | Clc1ccc(-c2cc(-c3c[nH]c4ccccc34)nc(N3CCCCC3)n2)cc1
50 µg/mL (≈ 128 µM) | Clc1ccc(-c2cc(-c3c[nH]c4ccccc34)nc(N3CCOCC3)n2)cc1
10 µg/mL (≈ 27.1 µM) | Cc1ccc(-c2cc(-c3c[nH]c4ccccc34)nc(N3CCCCC3)n2)cc1
10 µg/mL (≈ 26 µM) | COc1ccc(-c2cc(-c3c[nH]c4ccccc34)nc(N3CCCCC3)n2)cc1
1 µg/mL (≈ 2.5 µM) | COc1ccc(-c2cc(-c3c[nH]c4ccccc34)nc(N3CCN(C)CC3)n2)cc1
1 µg/mL (≈ 2.61 µM) | Cc1ccc(-c2cc(-c3c[nH]c4ccccc34)nc(N3CCN(C)CC3)n2)cc1
50 µg/mL (≈ 129 µM) | COc1ccc(-c2cc(-c3c[nH]c4ccccc34)nc(N3CCOCC3)n2)cc1
50 µg/mL (≈ 135 µM) | Cc1ccc(-c2cc(-c3c[nH]c4ccccc34)nc(N3CCOCC3)n2)cc1
10 µg/mL (≈ 27 µM) | COc1ccc(-c2cc(-c3c[nH]c4ccccc34)nc(N3CCCC3)n2)cc1
10 µg/mL (≈ 25 µM) | COc1ccc(-c2cc(-c3c[nH]c4ccccc34)nc(N3CCCC3)n2)cc1OC
10 µg/mL (≈ 28.2 µM) | Cc1ccc(-c2cc(-c3c[nH]c4ccccc34)nc(N3CCCC3)n2)cc1
10 µg/mL (≈ 40.2 µM) | CCc1nc(N)nc(N)c1-c1ccc(Cl)cc1 [PYRIMETHAMINE]

From ChEMBL document CHEMBL1139634, “Synthesis of substituted indole derivatives as a new class of antimalarial agents” (2005)
